Assay [1] addresses Proteasome Macropain subunit (Homo sapiens) (UniProt P49721). Nature of the assay: Inhibition of human 20S constitutive proteasome beta-2 at 50 uM using BocLRR-AMC as substrate incubated for 15 mins measured for 45 mins by fluorescence assay relative to control. In a few lines:
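Purified human 20S proteasome (cCP or iCP), 0.3 nM, preincubated 15 min with compound (0.001-50 μM) in pH 8 buffer of 20 mM Tris-HCl, 10% glycerol, 0.005% Triton X-100, 2% DMSO. Then Boc-LRR-AMC at 50 μM was added. AMC fluorescence (ex 360/em 460 nm) was followed 45 min at 37 °C. Activity is relative to an untreated control.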

Assay [2] deals with T1, Proteasome subunit beta type-10 (Homo sapiens) (UniProt P40306).
T1 sequence (whole entry): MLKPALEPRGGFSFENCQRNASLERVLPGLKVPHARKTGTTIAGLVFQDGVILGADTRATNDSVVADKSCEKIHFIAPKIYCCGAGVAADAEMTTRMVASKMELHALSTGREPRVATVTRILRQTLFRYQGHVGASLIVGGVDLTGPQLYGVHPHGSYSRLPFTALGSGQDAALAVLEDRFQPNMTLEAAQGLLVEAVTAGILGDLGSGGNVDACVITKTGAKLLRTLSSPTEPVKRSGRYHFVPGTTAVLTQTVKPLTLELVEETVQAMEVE
The experiment in a line: Inhibition of human 20S immunoproteasome beta-2 at 50 uM using BocLRR-AMC as substrate incubated for 15 mins measured for 45 mins by fluorescence assay relative to control.

Assay [3] addresses T2, Proteasome subunit beta type-10 (Homo sapiens, UniProt P40306).
T2 sequence (P40306 whole entry): T1 sequence (whole entry)
Nature of the assay: Inhibition of human 20S immunoproteasome beta-2 using BocLRR-AMC as substrate incubated for 15 mins measured for 45 mins by fluorescence assay.

In assay [4] the target is T3, Proteasome component C5 (Homo sapiens) (UniProt P20618).
T3 sequence (whole entry): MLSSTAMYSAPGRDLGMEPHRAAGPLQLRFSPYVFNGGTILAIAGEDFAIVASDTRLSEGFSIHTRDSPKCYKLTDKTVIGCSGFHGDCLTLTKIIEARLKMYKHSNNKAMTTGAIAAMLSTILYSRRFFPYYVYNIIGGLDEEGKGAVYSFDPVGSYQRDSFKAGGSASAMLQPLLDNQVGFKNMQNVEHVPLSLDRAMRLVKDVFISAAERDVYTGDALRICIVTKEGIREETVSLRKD
Nature of the assay: Inhibition of human 20S constitutive proteasome beta-1 at 50 uM using Z-LLE-betaNA as substrate incubated for 15 mins measured for 45 mins by fluorescence assay relative to control. Summed up:
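Human 20S constitutive proteasome, 0.3 nM, was preincubated 15 min with compound (0.001-50 μM) in pH 8 Tris-HCl 20 mM, 10% glycerol, 0.01% SDS, 2% DMSO. Z-LLE-βNA at 50 μM was added. βNA fluorescence (ex 340/em 404 nm) was monitored 45 min at 37 °C against an untreated control.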

Assay [5] deals with T4, Proteasome subunit beta type-9 (Homo sapiens, UniProt P28065).
T4 sequence (P28065 whole entry): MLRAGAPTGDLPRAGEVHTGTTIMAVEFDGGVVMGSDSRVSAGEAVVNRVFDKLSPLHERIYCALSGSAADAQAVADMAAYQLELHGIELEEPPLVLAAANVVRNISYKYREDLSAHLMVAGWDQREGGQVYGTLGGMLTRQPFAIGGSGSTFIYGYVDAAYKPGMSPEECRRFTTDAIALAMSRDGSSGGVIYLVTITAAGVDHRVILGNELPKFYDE
The experiment in a line: Inhibition of human 20S immunoproteasome beta-1 using Ac-PAL-AMC as substrate incubated for 15 mins measured for 45 mins by fluorescence assay. Summed up: (§1)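 Human 20S immunoproteasome (0.3 nM) was given 15 min with compound (0.001-50 μM) in pH 8 buffer of 20 mM Tris-HCl, 10% glycerol, 0.01% SDS, 2% DMSO. Ac-PAL-AMC at 50 μM was the substrate. Fluorescence (ex 360/em 460 nm) was followed 45 min at 37 °C relative to control.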

The target of assay [6] is T5, Proteasome Macropain subunit MB1 (Homo sapiens, UniProt P28074).
T5 sequence (P28074 whole entry): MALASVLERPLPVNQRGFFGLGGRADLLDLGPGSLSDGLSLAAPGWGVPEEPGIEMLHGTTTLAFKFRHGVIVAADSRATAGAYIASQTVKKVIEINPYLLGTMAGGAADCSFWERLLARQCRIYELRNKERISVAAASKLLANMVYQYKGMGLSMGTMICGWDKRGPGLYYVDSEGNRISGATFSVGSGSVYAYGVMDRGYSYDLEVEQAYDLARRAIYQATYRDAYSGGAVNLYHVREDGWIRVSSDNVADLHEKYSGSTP
The experiment in a line: Inhibition of human 20S constitutive proteasome beta-5 using Suc-LLVY-AMC as substrate incubated for 15 mins measured for 45 mins by fluorescence assay. Summed up:
(§2)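 Human 20S cCP or iCP (0.3 nM) was exposed to compound (0.001-50 μM) for 15 min in pH 8 buffer of 20 mM Tris-HCl, 10% glycerol, 0.01% SDS, 2% DMSO. Suc-LLVY-AMC at 20 μM followed. Fluorescence (ex 360/em 460 nm) was read 45 min at 37 °C versus untreated enzyme.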

For assay [7], the target named is T6, Proteasome subunit beta type-8 (Homo sapiens) (UniProt P28062).
T6 sequence (whole entry): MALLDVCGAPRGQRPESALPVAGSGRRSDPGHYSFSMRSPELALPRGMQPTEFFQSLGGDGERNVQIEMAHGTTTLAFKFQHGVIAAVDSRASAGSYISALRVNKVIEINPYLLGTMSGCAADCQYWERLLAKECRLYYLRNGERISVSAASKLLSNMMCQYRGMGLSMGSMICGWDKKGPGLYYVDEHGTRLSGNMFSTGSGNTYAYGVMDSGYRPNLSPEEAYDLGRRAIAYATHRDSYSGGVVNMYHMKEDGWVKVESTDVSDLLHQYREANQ
Nature of the assay: Inhibition of human 20S immunoproteasome beta-5 at 50 uM using Suc-LLVY-AMC as substrate incubated for 15 mins measured for 45 mins by fluorescence assay relative to control. In a few lines: as §2

In assay [8] the target is T7, Proteasome subunit beta type-8 (Homo sapiens, UniProt P28062).
T7 sequence (P28062 whole entry): T6 sequence (whole entry)
The experiment in a line: Inhibition of human 20S immunoproteasome beta-5 using Suc-LLVY-AMC as substrate incubated for 15 mins measured for 45 mins by fluorescence assay. Summed up: as §2

Assay [9] concerns the target T8, Proteasome subunit beta type-9 (Homo sapiens) (UniProt P28065).
T8 sequence (whole entry): T4 sequence (P28065 whole entry)
The experiment in a line: Inhibition of human 20S immunoproteasome beta-1 at 50 uM using Ac-PAL-AMC as substrate incubated for 15 mins measured for 45 mins by fluorescence assay relative to control. In a few lines:
as §1

For assay [10], the target named is T9, Proteasome Macropain subunit MB1 (Homo sapiens) (UniProt P28074).
T9 sequence (whole entry): T5 sequence (P28074 whole entry)
The experiment in a line: Inhibition of human 20S constitutive proteasome beta-5 at 50 uM using Suc-LLVY-AMC as substrate incubated for 15 mins measured for 45 mins by fluorescence assay relative to control. Summed up: as §2

Where only a bound is given, the exact number is not on record here.

Proteasome Macropain subunit (Homo sapiens), sequence (P49721 whole entry): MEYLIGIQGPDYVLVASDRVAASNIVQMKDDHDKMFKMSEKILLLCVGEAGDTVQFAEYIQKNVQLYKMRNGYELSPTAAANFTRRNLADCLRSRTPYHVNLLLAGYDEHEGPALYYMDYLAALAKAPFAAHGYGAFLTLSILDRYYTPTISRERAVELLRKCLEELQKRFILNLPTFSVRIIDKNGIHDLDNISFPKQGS

With `CC(C)(C)OC(=O)N[C@@H](Cc1ccc(OCc2ccccc2)cc1)C(=O)NCC(=O)N[C@@H](C[C@]1(O)C(=O)Nc2ccccc21)C(=O)NCc1ccccc1`, the inhibition in assay [1], in assay [2], in assay [4], in assay [7], in assay [9] and in assay [10] was more than 85% in each case. For the same compound, the half-maximal inhibitory concentration (IC50) – broadly, the concentration that inhibits the measured activity by half – in [3] was found to be 8.9 µM; in [5], 12.6 µM; in assay [6], 6.2 µM; in assay [8], 7.8 µM.

As to `C[C@@H](NC(=O)[C@H](Cc1ccc(OCc2ccccc2)cc1)NC(=O)OC(C)(C)C)C(=O)N[C@@H](C[C@]1(O)C(=O)Nc2ccccc21)C(=O)NCc1ccccc1`, the inhibition in [1], in [2], in assay [4], in [7], in assay [9] and in assay [10] was more than 85% each time. Moreover, the IC50 in assay [3] turned out to be 21.4 µM; in [5], 12.5 µM; in assay [6], 9.2 µM; in assay [8], 13.2 µM.

As for `NCCCC[C@H](NC(=O)[C@@H](N)Cc1ccc(OCc2ccccc2)cc1)C(=O)N[C@@H](C[C@]1(O)C(=O)Nc2ccccc21)C(=O)NCc1ccccc1`, the inhibition in assay [1], in assay [2], in assay [4], in assay [7], in assay [9] and in assay [10] was more than 85% throughout. Also, the IC50 amounted to 0.82 µM in assay [3], 4.3 µM in [5], 2.9 µM in assay [6] and 3.8 µM in assay [8].

Consider `C[C@H](NC(=O)Cc1cccc(Oc2ccccc2)c1)C(=O)N[C@@H](C[C@]1(O)C(=O)Nc2ccccc21)C(=O)NCc1ccccc1`, for which the inhibition in [1], in [2], in assay [4], in assay [7], in [9] and in [10] was more than 85% in each case. The 50% inhibitory concentration (IC50) came out at 14.3 µM in assay [3], 14 µM in assay [5], 0.35 µM in [6] and 0.26 µM in assay [8].

Take `C[C@H](NC(=O)[C@H](Cc1ccc(OCc2ccccc2)cc1)NC(=O)OC(C)(C)C)C(=O)N[C@@H](C[C@]1(O)C(=O)Nc2ccccc21)C(=O)NCC(C)(C)C`: the inhibition in [1], in assay [2], in assay [4], in assay [7], in assay [9] and in assay [10] was more than 85% in each case. The IC50 turned out to be 30 µM in assay [3], 21 µM in assay [5], 11.3 µM in assay [6] and 12.6 µM in assay [8].

Consider `C[C@H](NC(=O)[C@H](Cc1ccc(OCc2ccccc2)cc1)NC(=O)OC(C)(C)C)C(=O)N[C@@H](C[C@]1(O)C(=O)Nc2ccccc21)C(=O)NCc1cccc2ccccc12`, for which the inhibition in assay [1], in assay [2], in assay [4], in assay [7], in assay [9] and in [10] was more than 85% throughout. The concentration for half-maximal inhibition (IC50) was 2.7 µM in assay [3], 2.77 µM in assay [5], 1.4 µM in assay [6] and 1.9 µM in [8].

Source of the values: ChEMBL document CHEMBL4251654, “Structure-based design of human immuno- and constitutive proteasomes inhibitors” (Eur J Med Chem, 2018).
